# Published values from different studies.
# Compare with care: the assays were run in different laboratories.
# rep main protease: Replicase polyprotein 1ab, main protease (rep, Porcine epidemic diarrhea virus, UniProt P0C6Y4)
# SLC6A4: Sodium-dependent serotonin transporter (SLC6A4, Homo sapiens, UniProt P31645)
Compound,target,assay,setting,quantity,value
COc1ccc(CNC(=O)c2ccc(Br)cc2)cc1OC,rep main protease,"enzyme activity, inhibitor, FRET",10 µM,inhibition,60.4%
CCOC(=O)[C@@]12C[C@@H]1[C@@H](n1cnc3c(Nc4ccccc4)nc(C#Cc4ccc(Cl)s4)nc31)[C@H](O)[C@@H]2O,SLC6A4,"ligand displacement, radioligand",10 µM,inhibition,20%
O=C(NCc1cc(O)c(O)c(Br)c1)c1ccncc1Cl,"Replicase polyprotein 1ab, papain-like protease (rep, Porcine epidemic diarrhea virus, UniProt P0C6Y4)","enzyme activity, inhibitor, FRET",10 µM,inhibition,44.4%
CN1CCc2cccc3c2[C@H]1Cc1ccc(O)c(O)c1-3,"D(1A) dopamine receptor (DRD1, Homo sapiens, UniProt P21728)","cAMP, agonist",,Emax,~100%
O=C(NCc1cc(O)c(O)c(Br)c1)c1cccc(Br)c1,rep main protease,"enzyme activity, inhibitor, FRET",10 µM,inhibition,98.4%
Cc1cc(O)c(-c2ccc([C@@H](C)CN(C)C)cc2)c2c1[nH]c(=O)c1sccc12,"Mitogen-activated protein kinase kinase kinase 20 (MAP3K20, Homo sapiens, UniProt Q9NYL2)","enzyme activity, inhibitor",0.1 µM,inhibition,-2.95%
CCOC(=O)[C@@]12C[C@@H]1[C@@H](n1ccc3c(NCCCCc4ccccc4)nc(C#Cc4ccccc4)nc31)[C@H](O)[C@@H]2O,SLC6A4,"ligand displacement, radioligand",10 µM,inhibition,9%
C1=C/COCc2cc(ccc2OCCN2CCCC2)Nc2nccc(n2)-c2cccc(c2)COC/1,"Serine/threonine-protein kinase Nek2 (NEK2, Homo sapiens, UniProt P51955)",binding,0.1 µM,remaining binding,75%
COc1cc(-c2cc(C(C)=O)n3ccccc23)cc(OC)c1Cn1ccnc1,"Bromodomain adjacent to zinc finger domain protein 2B, bromodomain (BAZ2B, Homo sapiens, UniProt Q9UIF8)","thermal stability, DSF",,ΔTm,1.6 °C
CCOC(=O)[C@@]12C[C@@H]1[C@@H](n1cnc3c(NCCCCCCc4ccccc4)nc(I)nc31)[C@H](O)[C@@H]2O,SLC6A4,"ligand displacement, radioligand",10 µM,inhibition,68%
COc1cc(CNC(=O)c2ccco2)cc(Br)c1OC,rep main protease,"enzyme activity, inhibitor, FRET",10 µM,inhibition,64.9%
CCOC(=O)[C@@]12C[C@@H]1[C@@H](n1ccc3c(NCCCCCc4ccccc4)nc(C#Cc4ccccc4)nc31)[C@H](O)[C@@H]2O,SLC6A4,"ligand displacement, radioligand",10 µM,inhibition,29%
O=C(NCc1cc(O)c(O)c(Br)c1)c1ccc(Cl)nc1,rep main protease,"enzyme activity, inhibitor, FRET",10 µM,inhibition,6.11%
O[C@@H]1[C@H](O)[C@@H]2C[C@@H]2[C@H]1n1cnc2c(NCCC3CC3)ncnc21,SLC6A4,"ligand displacement, radioligand","10 µM, cell membranes",inhibition,14%
CCCCC(=O)Nc1ccc(-c2ccc3ncn(CCC)c(=O)c3c2)cn1,"BDNF/NT-3 growth factors receptor (NTRK2, Homo sapiens, UniProt Q16620)","binding, competition with immobilised ligand",0.5 µM,remaining binding,100%
